# Laboratory results: the array DNA melting data of Ke et al. (doi:10.1101/2024.01.08.574731)
# How the values were obtained:
# [1] = melting temperature; fluorescence melt of hairpins on a sequencing array, two-state fit, raised by 9.35 °C to match UV melts; conditions: sodium 0.088 M
# Summary of the method: (§1)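 Melting temperature and folding enthalpy were obtained by bootstrapped two-state fitting. Fits used Cy3 fluorescence of library hairpins with annealed Cy3 and quencher oligos on a sequenced MiSeq flow cell, imaged in 50 mM Na-HEPES pH 8.0, 25 mM NaCl in 2.5 °C steps up to 60 °C and normalised to pre-quench Cy3 and control constructs. Four replicates were combined by inverse-variance weighting, and fitted temperatures were raised by 9.35 °C to match UV melts.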
# [2] = folding enthalpy; higher = less favourable; fluorescence melt of hairpins on a sequencing array, two-state fit; conditions: sodium 0.088 M
# Summary of the method: as §1
Sequence,Tm [1] [°C],folding enthalpy [2] [kcal/mol]
GATCCCAAAGGGGATC ((((((....)))))),57.3,-31.7
GCACCGCGAAAGCATTGC (((..((....))..))),33.4,-10.3
GTATCCCGAAAGGGTTAC (((.(((....))).))),47.4,-21
GATGTACGAAAGTAGATC (((.(((....))).))),44,-30.5
GATCTCTGAGGAGATC ((((((....)))))),55.8,-43.4
GATCGGCGGGCCGATC ((((((....)))))),66.9,-38.9
GGTGACGAAAGTCACACC ((((((....)))..))),56,-7.84
GATCTGAAACAGATC ((((((...)))))),46.3,-31.6
GATCCTCAGAGGATC ((((((...)))))),52.1,-31.6
GCGGGTGGAAACGCCTGC ((.((.(....).)).)),51.7,-28
GCATCCGAAAGGAAATGC ((((((....)))..))),46.1,-25.3
GCTCACGAAAGTGAAGC ((((((....))).))),56,-29
GGTTCGCGAAAGCGACC (((.(((....)))))),61.7,-14.9
GTTTTCTCGAAAGAGAAC (((..(((....)))))),34.7,-15.3
GGTTACGAAAGTAACACC ((((((....)))..))),44.6,-12.7
GTACTCGAAAGAGCTTAC ((((((....)))..))),27.6,-11.4
GGTATCGAAAGATACC ((((((....)))))),62.1,-43.2
GCGACGGGAAACTGTCGC (((((.(....).))))),67.6,-35.9
GGAAGCGAAAGCTTGTCC ((((((....)))..))),35.8,-10.3

Sequence,Tm [1] [°C],folding enthalpy [2] [kcal/mol]
GTGAGCGAAAGCTTTCAC ((((((....)))..))),32.3,-10.7
GCCCGGCGAAAGCAGTGC ((.(.((....)).).)),40.5,-18.2
GATCTTCCGTAAGATC ((((((....)))))),43.8,-29.8
GTTAGACGAAAGTCAAC (((.(((....)))))),43,-13.4
GAAAACCGAAAGGTCTTC (((.(((....))).))),35.8,-18.9
GATCTTTGGGAAGATC ((((((....)))))),45.6,-34.1
GCGGGACCCCGC ((((....)))),67.8,-26
GTCGTTCGAAAGAATGAC (((.(((....))).))),54.9,-42.1
GCTACGCGAAAGCGCCGC ((..(((....)))..)),36.8,-10.9
GGCTCCGGAAACGAAGCC ((((.((....)).)))),50.7,-40.4
GGTGGGACGAAAGTCACC (((..(((....)))))),47,-14.4
GATCCTATGCAGGATC ((((((....)))))),53,-35.2
GATCGTTATGACGATC ((((((....)))))),55.9,-38.6
GATCGTCGCAACGATC ((((((....)))))),56.2,-38.1
ATCCAGAAATGGAT (((((....))))),41.2,-14.3
GATCGTTCGACGATC ((((((...)))))),55.7,-38.2
GGAGTTGGAAACAGTTCC (((..((....))..))),35,-13.4
GCGATAACGAAAGTTCGC (((..(((....)))))),51.1,-28.2
GTTTGGCGAAAGCCAAC (((.(((....)))))),48.7,-11.1
